# Results pooled from the literature.
# Compare with care: the assays were run in different laboratories.
# Target: Homeodomain-interacting protein kinase 2 (HIPK2, Homo sapiens, UniProt Q9H2X6)
Compound,assay,conditions,remaining binding
CC(C)(O)c1cncc(-c2nc3ccc(F)cc3n2C2CC2)c1,"cell-free assay, competition with immobilised ligand",1 µM,100%
C[C@@H](c1ccc(-n2cnc3c(N)ncnc32)cc1)N1CCc2nn(C)c(Cc3ccccc3)c2C1=O,"binding, competition with immobilised ligand",0.1 µM,80%
CN(C)c1ncc(F)c(-c2cnn3ncccc23)n1,binding,1 µM,57%
O=C(O)[C@H]1[C@H](Cn2nnc3ccccc3c2=O)CC[C@@H]1C(=O)c1ccc(OCCC2CCOCC2)cc1,"cell-free assay, competition with immobilised ligand",1 µM,100%
COc1cc(Nc2nccc(-c3cnn4nc(OC)ccc34)n2)cc(C(F)(F)F)c1,"binding, competition with immobilised ligand",1 µM,34%
CN(C)C(=O)Cn1cc(-c2nc(C3(c4ccc(-c5cnc(N)nc5)cc4)CC3)no2)cn1,"cell-free assay, competition with immobilised ligand",1 µM,94%
CN(c1nccc(-c2cnn3ncccc23)n1)C1CC1,binding,1 µM,100%
O=C(NCCCN1CCOCC1)c1ccc(Nc2ncc(Cl)c(-c3ccc(Cl)s3)n2)cc1,"binding, competition with immobilised ligand",1 µM,8.9%
NS(=O)(=O)c1cc(NC(=O)C2(c3ccccc3Cl)CC2)ccc1Oc1cccc(Cl)c1,"cell-free assay, competition with immobilised ligand",1 µM,88%
O=C(c1ccc(Nc2nccc(-c3cc4ccccc4s3)n2)cc1)N1CCC(N2CCCC2)CC1,"binding, competition with immobilised ligand",1 µM,8.8%
CC1=C(C#N)[C@@H](c2ccc3[nH]nc(C)c3c2)C(C#N)=C(c2ccc(Cl)cc2)N1,"cell-free assay, competition with immobilised ligand",1 µM,86.1%
Nc1ncc2c(n1)-c1c([nH]c3ccc(C#CC4CC4)cc13)CCCC2,"binding, competition with immobilised ligand",1 µM,97%
N[C@@H]1CCN(c2nccc(-c3cnn4ncccc34)n2)C1,binding,1 µM,100%
COc1cnc(Nc2cccc(S(N)(=O)=O)c2)nc1N1CCN(c2ccccc2)C(=O)C1,"binding, competition with immobilised ligand",1 µM,100%
C[C@H]1CCN(c2nccc(-c3cnn4ncccc34)n2)C1,binding,1 µM,45%
COc1ncc2cc3ccccc3nc2c1C#N,"cell-free assay, competition with immobilised ligand",5 µM,98%
CC1CCCN1c1nccc(-c2cnn3ncccc23)n1 (stereo not shown),binding,1 µM,100%
O=C(NCCCN1CCOCC1)c1ccc(Nc2nccc(-c3cc4ccccc4s3)n2)cc1,"binding, competition with immobilised ligand",1 µM,34%
F[C@@H]1CCN(c2nccc(-c3cnn4ncccc34)n2)C1,binding,1 µM,100%
Cc1c[nH]c2nccc(Oc3c(F)cc(Nc4cc(Cl)nc(N)n4)cc3F)c12,"cell-free assay, competition with immobilised ligand",0.1 µM,90%
CN(CCCC(F)(F)F)c1nccc(-c2cnn3ncccc23)n1,binding,1 µM,100%
O=C(Nc1c[nH]nc1C(=O)NC1CCNCC1)c1cc(F)cc(F)c1,"binding, competition with immobilised ligand",1 µM,33%
